{"source": "paper PMC3288198", "about": "(ACS Chemical Biology, 2011)", "key": {"[1]": {"molecular_target": "T1, HDAC6 (Homo sapiens, UniProt Q9UBN7)", "T1 sequence (Q9UBN7 1-1215)": "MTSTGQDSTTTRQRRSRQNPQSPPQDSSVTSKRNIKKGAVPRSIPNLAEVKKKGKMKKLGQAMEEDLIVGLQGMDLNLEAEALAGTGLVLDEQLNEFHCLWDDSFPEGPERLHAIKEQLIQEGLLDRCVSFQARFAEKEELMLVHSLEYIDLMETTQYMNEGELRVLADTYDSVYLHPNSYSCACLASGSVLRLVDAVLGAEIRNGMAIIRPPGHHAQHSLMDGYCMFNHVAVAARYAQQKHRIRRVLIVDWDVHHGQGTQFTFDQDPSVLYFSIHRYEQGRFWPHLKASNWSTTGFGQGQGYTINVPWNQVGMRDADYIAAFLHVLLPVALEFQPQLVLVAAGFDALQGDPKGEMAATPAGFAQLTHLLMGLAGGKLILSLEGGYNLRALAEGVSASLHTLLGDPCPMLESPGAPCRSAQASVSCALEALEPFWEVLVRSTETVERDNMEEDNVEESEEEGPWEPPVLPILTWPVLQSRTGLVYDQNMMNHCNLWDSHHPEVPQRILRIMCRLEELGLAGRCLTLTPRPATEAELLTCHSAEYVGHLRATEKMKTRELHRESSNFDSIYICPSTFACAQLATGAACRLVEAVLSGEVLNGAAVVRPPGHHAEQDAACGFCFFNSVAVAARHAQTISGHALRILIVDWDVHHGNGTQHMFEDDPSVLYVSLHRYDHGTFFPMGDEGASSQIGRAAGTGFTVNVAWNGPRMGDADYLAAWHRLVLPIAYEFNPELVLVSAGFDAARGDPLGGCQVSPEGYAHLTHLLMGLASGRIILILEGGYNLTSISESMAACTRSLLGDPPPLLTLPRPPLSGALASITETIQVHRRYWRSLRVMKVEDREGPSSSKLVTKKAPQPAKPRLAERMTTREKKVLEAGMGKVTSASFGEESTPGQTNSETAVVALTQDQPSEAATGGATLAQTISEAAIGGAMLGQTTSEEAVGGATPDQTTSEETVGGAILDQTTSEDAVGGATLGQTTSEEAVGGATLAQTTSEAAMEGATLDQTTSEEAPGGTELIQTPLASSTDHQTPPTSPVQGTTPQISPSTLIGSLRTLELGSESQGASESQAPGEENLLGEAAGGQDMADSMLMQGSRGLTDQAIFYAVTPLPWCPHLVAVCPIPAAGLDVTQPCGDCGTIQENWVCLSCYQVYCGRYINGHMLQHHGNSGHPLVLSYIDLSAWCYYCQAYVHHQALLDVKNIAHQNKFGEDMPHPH", "assay": "HDAC deacetylase homogenous fluorescence assay, HDAC6", "type": "biochemical", "outline": "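Baculovirus-expressed recombinant human enzyme (HDAC3 as HDAC3/N-CoR2 complex) incubated with serially diluted test compound over a 12-point titration. Substrate: acetylated AMC-K(Ac)GL. Deacetylated product cleaved by lysine peptidase to free MCA, read at ex 355/em 460 nm. Data normalised to control plate by plate. IC50 and SD from non-linear regression; Ki via Cheng-Prusoff, Ki = IC50/(1+[S]/Km).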"}, "[2]": {"molecular_target": "T2, HDAC7 (Homo sapiens, UniProt Q8WUI4)", "T2 sequence (Q8WUI4 1-952)": "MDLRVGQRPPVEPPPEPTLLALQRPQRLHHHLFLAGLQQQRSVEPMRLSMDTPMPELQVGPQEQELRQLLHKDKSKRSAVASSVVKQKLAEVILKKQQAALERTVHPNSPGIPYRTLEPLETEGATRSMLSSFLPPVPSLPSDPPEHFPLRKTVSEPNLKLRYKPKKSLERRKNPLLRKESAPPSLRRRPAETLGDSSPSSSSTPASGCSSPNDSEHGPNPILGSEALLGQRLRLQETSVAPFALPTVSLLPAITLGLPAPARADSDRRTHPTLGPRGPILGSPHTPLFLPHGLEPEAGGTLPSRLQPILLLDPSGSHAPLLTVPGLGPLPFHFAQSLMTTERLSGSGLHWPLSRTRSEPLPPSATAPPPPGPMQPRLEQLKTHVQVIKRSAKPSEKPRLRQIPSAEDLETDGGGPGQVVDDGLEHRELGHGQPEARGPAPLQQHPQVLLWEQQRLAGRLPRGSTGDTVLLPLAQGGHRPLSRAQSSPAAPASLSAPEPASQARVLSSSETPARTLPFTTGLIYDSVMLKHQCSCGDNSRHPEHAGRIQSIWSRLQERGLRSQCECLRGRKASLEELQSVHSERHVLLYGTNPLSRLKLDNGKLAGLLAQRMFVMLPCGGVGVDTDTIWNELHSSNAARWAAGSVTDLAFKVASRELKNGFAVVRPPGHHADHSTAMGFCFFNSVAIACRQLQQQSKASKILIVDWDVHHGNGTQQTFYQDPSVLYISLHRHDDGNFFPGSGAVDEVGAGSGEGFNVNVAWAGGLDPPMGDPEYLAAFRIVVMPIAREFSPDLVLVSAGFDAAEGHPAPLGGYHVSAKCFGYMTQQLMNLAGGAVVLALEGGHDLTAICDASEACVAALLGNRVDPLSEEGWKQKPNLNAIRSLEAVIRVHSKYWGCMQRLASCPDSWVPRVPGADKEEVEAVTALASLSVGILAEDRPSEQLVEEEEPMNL", "assay": "HDAC deacetylase homogenous fluorescence assay, HDAC7", "type": "biochemical"}, "[3]": {"test_system": "acetylated histone H3 and H4", "assay": "Western blot of acetylated histone H3/H4 in MV4-11 cells", "type": "cell-based, human", "outline": "(§1)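 MV4-11 cells (10% heat-inactivated FBS, 37°C, 5% CO2) treated with test compound at a range of concentrations. Washed in cold HBSS and lysed 30 min in low-salt Tris pH 7.4 buffer with protease/phosphatase inhibitors and 1 μM TSA, then sonicated. LDS-denatured lysates run on 4–12% gradient gels. Probes: acetyl-H3, acetyl-H4, total H3, acetyl-α-tubulin, tubulin. HRP secondary, ECL read-out.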"}, "[4]": {"test_system": "acetylated tubulin", "assay": "Western blot of acetylated tubulin in MV4-11 cells", "type": "cell-based, human", "outline": "as §1"}, "[5]": {"test_system": "non-proliferating PBMC (no mitogen stimulation)", "assay": "Viability of resting PBMC", "type": "cell-based, human"}, "[6]": {"test_system": "ubiquitinated protein", "assay": "Western blot of total ubiquitinated protein in MV4-11 cells", "type": "cell-based, human", "conditions": "within 3 hr"}, "[7]": {"conditions": "read-out: HDAC6 IC50, 12 point titration, acetylated substrate"}, "[8]": {"conditions": "read-out: HDAC6 Ki, converted from IC50 using Cheng-Prusoff equation"}, "[9]": {"conditions": "read-out: HDAC7 IC50, 12 point titration, trifluoroacetylated substrate"}, "[10]": {"conditions": "read-out: HDAC7 Ki, converted from IC50 using Cheng-Prusoff equation"}}, "note": "Where two headings read alike, the source gives them in different places.", "data": [{"compound": "OC[C@H]1O[C@H]([S-])[C@H](O)[C@@H](O)[C@@H]1O.[Au+]", "note": "[Aurothioglucose, 1-thio-D-glucopyronaose gold salt]", "values": [{"measurement": "IC50", "setting": "[1]; [7]", "value": "14.4 ± 5.8", "unit": "µM"}, {"measurement": "Ki", "setting": "[1]; [8]", "value": 3.49, "unit": "µM"}, {"measurement": "IC50", "setting": "[2]; [9]", "value": "22.4 ± 4.4", "unit": "µM"}, {"measurement": "Ki", "setting": "[2]; [10]", "value": 6.35, "unit": "µM"}]}, {"compound": "O=c1c2ccccc2[se]n1-c1ccccc1", "note": "[Ebselen, 2-phenyl-1,2-benzisoselenazol-3(2H)-one]", "values": [{"measurement": "IC50", "setting": "[1]", "value": "12.8 ± 2.6", "unit": "µM"}, {"measurement": "Ki", "setting": "[1]", "value": 3.1, "unit": "µM"}, {"measurement": "IC50", "setting": "[2]", "value": "10.9 ± 2.2", "unit": "µM"}, {"measurement": "Ki", "setting": "[2]", "value": 3.09, "unit": "µM"}]}, {"compound": "NC(N)=Nc1ccc2[nH]c3c(c2c1)C[C@@]1(O)[C@H]2Cc4ccc(O)c5c4[C@@]1(CCN2CC1CC1)[C@H]3O5", "note": "[GNTI, guanidinyl-naltrindole di-trifluoroacetate]", "values": [{"measurement": "IC50", "setting": "[1]; [7]", "value": "> 180", "unit": "µM"}, {"measurement": "IC50", "setting": "[2]; [9]", "value": "18.9 ± 1", "unit": "µM"}, {"measurement": "Ki", "setting": "[2]; [10]", "value": 5.36, "unit": "µM"}]}, {"compound": "O=C1C(SCCO)=C(SCCO)C(=O)c2ccccc21", "note": "[NSC-95397, 2,3-bis[(2-Hydroxyethyl)thio]-1,4-naphthoquinone]", "values": [{"measurement": "effect on acetylated histone H3/H4 levels", "setting": "[3]", "value": "without an increase in acetylated histone levels"}, {"measurement": "induction of acetylated tubulin", "setting": "[4]", "value": "induces hyperacetylated tubulin"}, {"measurement": "effect on resting (non-proliferating) PBMC viability", "setting": "[5]", "value": "inactive"}, {"measurement": "effect on resting (non-proliferating) PBMC viability", "setting": "[5]; listed as NSC", "value": "not affected"}, {"measurement": "total ubiquitinated protein level", "setting": "[6]", "value": "increase in total ubiquitinated protein level"}, {"measurement": "IC50", "setting": "[1]", "value": "12.7 ± 2.5", "unit": "µM"}, {"measurement": "Ki", "setting": "[1]", "value": 3.07, "unit": "µM"}, {"measurement": "IC50", "setting": "[2]", "value": "13.1 ± 4.3", "unit": "µM"}, {"measurement": "Ki", "setting": "[2]", "value": 3.72, "unit": "µM"}]}, {"compound": "COc1ccc2c(c1)CC[C@@H]1[C@@H]2CC[C@]2(C)[C@@H](NCCCCCCN3C(=O)C=CC3=O)CC[C@@H]12", "note": "[U-73122, 1-[6-[[(17beta)-3-methoxyestra-1,3,5([10])-trien-17-yl]amion]hexyl]-1H-pyrrole-2,5-dione]", "values": [{"measurement": "IC50", "setting": "[1]; [7]", "value": "45.2 ± 12.6", "unit": "µM"}, {"measurement": "Ki", "setting": "[1]; [8]", "value": 11, "unit": "µM"}, {"measurement": "IC50", "setting": "[2]; [9]", "value": "> 180", "unit": "µM"}]}]}
